# Data published in ChEMBL document CHEMBL3091313, “Amino acids derived benzoxazepines: design, synthesis and antitumor activity” (Bioorg Med Chem Lett, 2013).
# The source made the active and inactive calls. No cut-off for these calls is given here.
# What was measured:
# MDA-MB-231 [1] = assay: Cell cycle arrest in human MDA-MB-231 cells assessed as accumulation at S phase at 1 uM after 24 hrs using propidium iodide staining by flow cytometry (reference value: 28.59 %); type: functional
# MDA-MB-231 [2] = assay: Cell cycle arrest in human MDA-MB-231 cells assessed as accumulation at G1 phase at 1 uM after 24 hrs using propidium iodide staining by flow cytometry (reference value: 52.67 %); type: functional
# MDA-MB-231 [3] = assay: Cell cycle arrest in human MDA-MB-231 cells assessed as apoptosis at 1 uM after 24 hrs using propidium iodide staining by flow cytometry (reference value: 0.10 %); type: functional
# MCF7 [4] = assay: Induction of apoptosis in human MCF7 cells assessed as phosphatidylserine exposure after 24 hrs using annexin V/PI staining by flow cytometry; type: functional, cell-based
# Procedure, shortened: (§1)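 MCF-7 cells were exposed to vehicle or the indicated compound concentrations for 24 h. Phosphatidylserine exposure was then measured by flow cytometry after staining with FITC-labelled Annexin V and propidium iodide. Apoptotic cell fractions were read from dot plots relative to vehicle.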
# MCF7 [5] = assay: Induction of apoptosis in human MCF7 cells assessed as late apoptotic cells at 5 uM after 24 hrs using annexin V/PI staining by flow cytometry (reference value: 6.46 %); type: functional; procedure, shortened: as §1
# MCF7 [6] = assay: Induction of apoptosis in human MCF7 cells assessed as early apoptotic cells at 5 uM after 24 hrs using annexin V/PI staining by flow cytometry (reference value: 3.19 %); type: functional
# MCF7 [7] = assay: Induction of apoptosis in human MCF7 cells assessed as late apoptotic cells at 1 uM after 24 hrs using annexin V/PI staining by flow cytometry (reference value: 6.46 %); type: functional; procedure, shortened: as §1
# [8] = Safety index, ratio of IC50 for HEK293 cells to IC50 for human MCF7 cells; type: toxicity, cell-based; conditions: HEK293 cells versus MCF7 cells, read-out: Ratio IC50
# Procedure, shortened: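 Cell death was assessed by MTT assay after 72 h exposure. The ratio was calculated as the HEK-293 IC50 divided by the MCF-7 EC50.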
# MDA-MB-231 [9] = assay: Antiproliferative activity against human MDA-MB-231 cells after 72 hrs by MTT assay; type: functional, cell-based; conditions: MDA-MB-231, 72 h
# Procedure, shortened: (§2)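 MCF-7 (ER+ve) and MDA-MB-231 (ER-ve) breast cancer cells were exposed to compound or vehicle. Viability was read by MTT and expressed as % cell death versus vehicle, with 4-hydroxytamoxifen as positive control. IC50 came from three independent experiments, each in triplicate.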
# MDA-MB-231 [10] = assay: Antiproliferative activity against human MDA-MB-231 cells after 48 hrs by MTT assay; type: functional, cell-based; conditions: MDA-MB-231, 48 h; procedure, shortened: as §2
# MCF7 [11] = assay: Antiproliferative activity against human MCF7 cells after 72 hrs by MTT assay; type: functional, cell-based; conditions: MCF7, 72 h; procedure, shortened: as §2
# [12] = Cytotoxicity against rat primary calvarial osteoblasts after 24 hrs by MTT assay; type: cell-based; conditions: calvarial osteoblast
# Procedure, shortened: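 Vero, HEK-293 and primary rat calvarial osteoblasts were given vehicle or a range of concentrations for 24 h. Cell death was expressed as % relative to vehicle.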
# MCF7 [13] = assay: Cytotoxicity against human MCF7 cells assessed as reduction in membrane integrity at IC50 by LDH release assay; type: functional, cell-based
# Procedure, shortened: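 Membrane integrity was assessed in MCF-7 cells exposed to a range of compound concentrations, by measuring LDH released into the culture medium.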
# HEK293 = assay: Cytotoxicity against HEK293 cells after 24 hrs by MTT assay; type: cell-based; conditions: Homo sapiens, HEK293, 72 h; in the assay text read “after 72 hrs” for “after 24 hrs”
# Mus musculus = assay: Toxicity in human MCF7 cells xenografted athymic nude mouse assessed as change in body weight at 16 mg/kg/day, po for 21 days measured up to 21 days relative to vehicle-treated control; type: organism-based; parameters: route oral; conditions: in vivo, 504 h
# MCF7 [14] = assay: Induction of apoptosis in human MCF7 cells assessed as reduction in cell viability at 5 uM after 24 hrs by MTT assay in presence of LEHD-FMK; type: functional, cell-based
# MCF7 [15] = assay: Induction of apoptosis in human MCF7 cells assessed as reduction in cell viability at 5 uM after 24 hrs by MTT assay in presence of zIEDT-FMK; type: functional, cell-based
# MCF7 [16] = assay: Induction of apoptosis in human MCF7 cells assessed as reduction in cell viability at 5 uM after 24 hrs by MTT assay in presence of zVAD-FMK; type: functional, cell-based
# MCF7 [17] = assay: Induction of apoptosis in human MCF7 cells assessed as increase in Bax/Bcl2 ratio at 5 uM after 6 to 24 hrs by immunoblotting method; type: functional, cell-based
# MCF7 [18] = assay: Induction of apoptosis in human MCF7 cells assessed as reduction in mitochondrial membrane potential at 1 to 5 uM after 12 hrs by Jc-1 staining-based flow cytometry; type: functional, cell-based
# MCF7 [19] = assay: Induction of apoptosis in human MCF7 cells assessed as caspase-8 cleavage at 5 uM after 6 hrs by immunoblotting method; type: functional, cell-based
# MCF7 [20] = assay: Cell cycle arrest in human MCF7 cells assessed as increase in p27 protein level at 5 uM after 12 to 24 hrs by immunoblotting method; type: functional, cell-based
# MCF7 [21] = assay: Cell cycle arrest in human MCF7 cells assessed as decrease in cyclin D1 mRNA level at 1 to 5 uM after 12 hrs by QRT-PCR method; type: functional, cell-based
# MCF7 [22] = assay: Cell cycle arrest in human MCF7 cells assessed as increase in p27 mRNA level at 1 to 5 uM after 12 hrs by QRT-PCR method; type: functional, cell-based
# MCF7 [23] = assay: Cell cycle arrest in human MCF7 cells assessed as apoptosis at 5 uM after 24 hrs using propidium iodide staining by flow cytometry (reference value: 0.06 %); type: functional
# MCF7 [24] = assay: Cell cycle arrest in human MCF7 cells assessed as accumulation at S phase at 3 uM after 24 hrs using propidium iodide staining by flow cytometry (reference value: 24.81 %); type: functional
# MCF7 [25] = assay: Cell cycle arrest in human MCF7 cells assessed as accumulation at G2 phase at 3 uM after 24 hrs using propidium iodide staining by flow cytometry (reference value: 7.46 %); type: functional
# MCF7 [26] = assay: Cell cycle arrest in human MCF7 cells assessed as accumulation at G1 phase at 3 uM after 24 hrs using propidium iodide staining by flow cytometry (reference value: 67.73 %); type: functional
# MCF7 [27] = assay: Cell cycle arrest in human MCF7 cells assessed as apoptosis at 3 uM after 24 hrs using propidium iodide staining by flow cytometry (reference value: 0.06 %); type: functional
# MCF7 [28] = assay: Cell cycle arrest in human MCF7 cells assessed as accumulation at G2 phase at 1 uM after 24 hrs using propidium iodide staining by flow cytometry (reference value: 7.46 %); type: functional
# MDA-MB-231 [29] = assay: Cell cycle arrest in human MDA-MB-231 cells assessed as accumulation at S phase at 5 uM after 24 hrs using propidium iodide staining by flow cytometry (reference value: 28.59 %); type: functional
# MDA-MB-231 [30] = assay: Cell cycle arrest in human MDA-MB-231 cells assessed as accumulation at G1 phase at 5 uM after 24 hrs using propidium iodide staining by flow cytometry (reference value: 52.67 %); type: functional
# MDA-MB-231 [31] = assay: Cell cycle arrest in human MDA-MB-231 cells assessed as accumulation at S phase at 3 uM after 24 hrs using propidium iodide staining by flow cytometry (reference value: 28.59 %); type: functional
# MDA-MB-231 [32] = assay: Cell cycle arrest in human MDA-MB-231 cells assessed as accumulation at G2 phase at 3 uM after 24 hrs using propidium iodide staining by flow cytometry (reference value: 18.75 %); type: functional
compound,measurement,setting,value
Cc1ccc(S(=O)(=O)N2Cc3ccccc3OC[C@@H]2Cc2ccc(OCCN3CCCCCC3)cc2)cc1.Cl,Activity,MDA-MB-231 [1],24.81%
same,Activity,MDA-MB-231 [2],67.73%
same,Activity,MDA-MB-231 [3],0.6%
same,Activity,MCF7 [4],Dose-dependent effect
same,Activity,MCF7 [5],35.77%
same,Activity,MCF7 [6],42.51%
same,Activity,MCF7 [7],20.15%
same,selectivity ratio,[8],16.4
same,IC50,MDA-MB-231 [9],4.6 µM
same,IC50,MDA-MB-231 [10],5.45 µM
same,IC50,MCF7 [11],1.83 µM
same,Activity,[12],Non-toxic
same,Activity,MCF7 [13],inactive
same,IC50,HEK293,30 µM
same,Activity,Mus musculus,Non-toxic
same,Activity,MCF7 [14],inactive
same,Activity,MCF7 [15],Active
same,Activity,MCF7 [16],Active
same,Activity,MCF7 [17],Active
same,Activity,MCF7 [18],Active
same,Activity,MCF7 [19],Active
same,Activity,MCF7 [20],Active
same,Activity,MCF7 [21],Active
same,Activity,MCF7 [22],Active
same,Activity,MCF7 [23],2.86%
same,Activity,MCF7 [24],6.18%
same,Activity,MCF7 [25],6.86%
same,Activity,MCF7 [26],86.96%
same,Activity,MCF7 [27],0.52%
same,Activity,MCF7 [28],6.97%
same,Activity,MDA-MB-231 [29],17.71%
same,Activity,MDA-MB-231 [30],75.82%
same,Activity,MDA-MB-231 [31],18.64%
same,Activity,MDA-MB-231 [32],8.08%
